Data from ChEMBL document CHEMBL1149269, “Novel 2-(substituted phenyl)benzimidazole derivatives with potent activity against IgE, cytokines, and CD23 for the treatment of allergy and asthma” (J Med Chem, 2004).
Active and inactive are the calls of the source. No cut-off for these calls is given here.

Assays:
T-cell [1] = test: Inhibition of IL5 production in conA and anti-CD3 antibody sensitized BALB/c mouse spleen T lymphocytes; type: functional, tissue-based
B-cell = test: Inhibition of IgE production in B lymphocytes from BALB/c mouse; type: functional, cell-based
How it was run: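 B cells isolated from spleens of naive BALB/c mice, cultured 5 days with IL-4 (10 ng/mL) and anti-mouse CD40 antibody (100 ng/mL), with or without drug. IgE in supernatants quantified by ELISA against a standard curve of DNP-specific mouse monoclonal antibody.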

[2] = Suppression of CD23 expression in IL4 and anti-CD40 antibody sensitized CD14-positive human peripheral blood lymphocytes; details: Lymphocyte
[3] = Ex vivo inhibition of IgE production in spleen cells from antigen sensitized BALB/c mouse; type: functional, cell-based
How it was run: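 BALB/c mice immunized with DNP-KLH plus alum; spleens taken 2 weeks later and cultured with antigen, with or without drug. Antigen-specific IgE in supernatants quantified by ELISA against a standard curve of DNP-specific mouse monoclonal antibody.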

T-cell [4] = test: Inhibition of IL4 production in conA and anti-CD3 antibody sensitized BALB/c mouse spleen T lymphocytes; type: functional, tissue-based
[5] = Suppression of IL4 receptor alpha expression in IL4 and anti-CD40 antibody sensitized mouse splenocytes; details: Splenocyte
[6] = Suppression of CD23 expression in IL4 and anti-CD40 antibody sensitized mouse splenocytes; details: Splenocyte
T-cell [7] = test: Inhibition of IL13 production in conA and anti-CD3 antibody sensitized BALB/c mouse spleen T lymphocytes; type: functional, tissue-based
T-cell [8] = test: Inhibition of IFN-gamma production in conA and anti-CD3 antibody sensitized BALB/c mouse spleen T lymphocytes; type: functional, tissue-based
Mus musculus [9] = test: Protection against allergic response in ovalbumin sensitized BALB/c mouse assessed as inhibition of airway hyper-responsiveness at 5 mg/kg, po twice daily; type: functional, organism-based; set-up: dose 5 mg/kg
How it was run: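 Female BALB/c mice sensitized i.p. with 10 µg OVA in 4 mg alum. At 2 weeks, OVA aerosol (2% in PBS) 20 min on 2 consecutive days with oral dosing twice daily for 3 days. 2 weeks later, OVA aerosol on 4 consecutive days with the same dosing. PBS-nebulized controls. Airway response to rising methacholine measured by whole-body plethysmography 1 day later.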

Mus musculus [10] = test: Oral bioavailability in mouse at 40 mg/kg, po relative to AVP-13358; type: ADME, organism-based; details: in vivo

| IC50 (B-cell) | Relative Bioavailability (Mus musculus [10]) | Compound | IC50 [3] | also measured |
| --- | --- | --- | --- | --- |
| 8 nM |  | O=C(Nc1ccccn1)c1ccc2[nH]c(-c3ccc(NC(=O)C45CC6CC(CC(C6)C4)C5)cc3)nc2c1 | 3 nM | IC50 (T-cell [1]): 30 nM; IC50 [2]: 20 nM; IC50 (T-cell [4]): 30 nM; IC50 [5]: 100 nM; IC50 [6]: 40 nM; IC50 (T-cell [7]): 30 nM; Activity (T-cell [8]): Active; Activity (Mus musculus [9]): Active |
| 15 nM | < 0.1 | O=C(Nc1ccccn1)c1ccc2[nH]c(-c3ccc(NC(=O)C45C[C@@H]6C[C@H](C4)[C@H](O)[C@@H](C6)C5)cc3)nc2c1 | 1 nM |  |
| 7 nM | < 0.1 | O=C(NC1CCCCC1)c1ccc2[nH]c(-c3ccc(NC(=O)C45CC6CC(CC(C6)C4)C5)cc3)nc2c1 | 2 nM |  |
| 90 nM | < 0.1 | CC(=O)Nc1ccc(-c2nc3cc(C(=O)NC45CC6CC(CC(C6)C4)C5)ccc3[nH]2)cc1 | 25 nM |  |
| 8 nM | < 0.1 | O=C(Nc1ccccn1)c1ccc2[nH]c(-c3ccc(NC(=O)C45C[C@@H]6C[C@H](C4)[C@@H](O)[C@@H](C6)C5)cc3)nc2c1 | 1 nM |  |
| 2 nM | < 0.1 | O=C(Nc1ccc(-c2nc3cc(C(=O)NC45CC6CC(CC(C6)C4)C5)ccc3[nH]2)cc1)c1ccc(Cl)c(Cl)c1 | 0.4 nM |  |
| 40 nM | 0.5 | O=C(Nc1ccccn1)c1ccc2[nH]c(-c3ccc(NC(=O)C45CC6CC(C4)C(=O)C(C6)C5)cc3)nc2c1 | 10 nM |  |
| 5 nM | 0.35 | CC(=O)OC12CC3CC(C1)CC(C(=O)Nc1ccc(-c4nc5cc(C(=O)Nc6ccccn6)ccc5[nH]4)cc1)(C3)C2 | 1 nM |  |
| 2 nM | < 0.1 | O=C(NC12CC3CC(CC(C3)C1)C2)c1ccc2[nH]c(-c3ccc(NC(=O)C45CC6CC(CC(C6)C4)C5)cc3)nc2c1 | 1 nM |  |
